Laboratory results: ChEMBL document CHEMBL4251593, “Nontoxic combretafuranone analogues with high in vitro antibacterial activity” (Eur J Med Chem, 2018)
Values after ≈ are worked out from the molar mass of the structure shown. Active and inactive are the calls of the source. The rule behind the calls is not given here.

Legend:
TERT-RPE1 [1] = assay: Cytotoxicity against human RPE1 cells assessed as reduction in cell viability after 48 hrs by ATPlite-based luminescent assay; details: RPE-1, 48 h
How it was run: (§1)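 Cells were grown […] with 10% FBS, glutamax, NEAA and pen/strep at 37 °C, 5% CO2. Media were DMEM for RPE-1, HepG2 and BJ (BJ plus 10 ng/ml bFGF), F-12K for PC3, and IMDM for K562/HL-60. Cells were seeded at 500 per well and dosed from DMSO at 12 concentrations, 40 µM to 1 nM, in triplicate. After 48 h, intracellular ATP was read by luminescence. ED50 was obtained by variable-slope nonlinear regression.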

BJ = assay: Cytotoxicity against human BJ cells assessed as reduction in cell viability after 48 hrs by ATPlite-based luminescent assay; how it was run: as §1
K562 [2] = assay: Cytotoxicity against human K562 cells assessed as reduction in cell viability after 48 hrs by ATPlite-based luminescent assay; details: K562, 48 h; how it was run: as §1
HL-60 [3] = assay: Cytotoxicity against human HL60 cells assessed as reduction in cell viability after 48 hrs by ATPlite-based luminescent assay; details: HL-60, 48 h; how it was run: as §1
PC-3 [4] = assay: Cytotoxicity against human PC3 cells assessed as reduction in cell viability after 48 hrs by ATPlite-based luminescent assay; details: PC-3, 48 h; how it was run: as §1
MCF7 = assay: Cytotoxicity against human MCF7 cells assessed as reduction in cell viability after 48 hrs by ATPlite-based luminescent assay; details: MCF7, 48 h
HepG2 [5] = assay: Cytotoxicity against human HepG2 cells assessed as reduction in cell viability after 48 hrs by ATPlite-based luminescent assay; details: HepG2, 48 h; how it was run: as §1
TERT-RPE1 [6] = assay: Induction of apoptosis in human RPE1 cells assessed as caspase 3/7 activity after 24 hrs by caspase-glo luminescent assay; type: cell-based; details: RPE-1, 24 h
How it was run: (§2)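 Cells were seeded at 500 per well in their growth media and exposed to 12 concentrations from 40 µM to 1 nM, delivered from DMSO, in triplicate. After 24 h, caspase-3/7 activity was read by Caspase-Glo luminescence. Data were normalized and ED50 was fitted by variable-slope nonlinear regression.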

K562 [7] = assay: Induction of apoptosis in human K562 cells assessed as caspase 3/7 activity after 24 hrs by caspase-glo luminescent assay; type: cell-based; details: K562, 24 h; how it was run: as §2
HL-60 [8] = assay: Induction of apoptosis in human HL60 cells assessed as caspase 3/7 activity after 24 hrs by caspase-glo luminescent assay; type: cell-based; details: HL-60, 24 h; how it was run: as §2
PC-3 [9] = assay: Induction of apoptosis in human PC3 cells assessed as caspase 3/7 activity after 24 hrs by caspase-glo luminescent assay; type: cell-based; details: PC-3, 24 h; how it was run: as §2
HepG2 [10] = assay: Induction of apoptosis in human HepG2 cells assessed as caspase 3/7 activity after 24 hrs by caspase-glo luminescent assay; type: cell-based; details: HepG2, 24 h; how it was run: as §2
Staphylococcus aureus [11] = assay: Antibacterial activity against Staphylococcus aureus ATCC 6538 after 24 hrs by microdilution assay; type: functional; details: ATCC 6538, 24 h
Staphylococcus aureus [12] = assay: Antibacterial activity against methicillin-resistant Staphylococcus aureus HK5996/08 clinical isolate after 24 hrs by microdilution assay; type: functional; details: HK5996/08, 24 h
[13] = test system: Staphylococcus epidermidis; assay: Antibacterial activity against Staphylococcus epidermidis HK6966/08 clinical isolate after 24 hrs by microdilution assay; type: functional; details: HK6966/08, 24 h
Enterococcus sp. [14] = assay: Antibacterial activity against Enterococcus sp. HK14365/08 clinical isolate after 24 hrs by microdilution assay; type: functional; details: HK14365/08, 24 h
Escherichia coli [15] = assay: Antibacterial activity against Escherichia coli ATCC 8739 after 24 hrs by microdilution assay; type: functional; details: ATCC 8739, 24 h
How it was run: (§3)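 Broth microdilution in Mueller-Hinton medium buffered to pH 7.4 (±0.2), with DMSO as diluent at no more than 2% final. Compounds were tested as 2-fold serial dilutions from 2000 to 0.488 µmol/l. The inoculum was 0.5 McFarland (1.5×10^8 cfu/ml). Plates were held at 37 °C and read visually at 24 and 48 h. MIC was taken as 95% growth inhibition versus control, determined twice in duplicate.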

Klebsiella pneumoniae [16] = assay: Antibacterial activity against Klebsiella pneumoniae HK11750/08 clinical isolate after 24 hrs by microdilution assay; type: functional; details: HK11750/08, 24 h
Klebsiella pneumoniae [17] = assay: Antibacterial activity against Klebsiella pneumoniae HK14368/08 clinical isolate after 24 hrs by microdilution assay; type: functional; details: HK14368/08, 24 h
Pseudomonas aeruginosa [18] = assay: Antibacterial activity against Pseudomonas aeruginosa ATCC 9027 after 24 hrs by microdilution assay; type: functional; details: ATCC 9027, 24 h; how it was run: as §3
Staphylococcus aureus [19] = assay: Antibacterial activity against Staphylococcus aureus ATCC 6538 after 48 hrs by microdilution assay; type: functional; details: ATCC 6538, 48 h
Staphylococcus aureus [20] = assay: Antibacterial activity against methicillin-resistant Staphylococcus aureus HK5996/08 clinical isolate after 48 hrs by microdilution assay; type: functional; details: HK5996/08, 48 h
[21] = test system: Staphylococcus epidermidis; assay: Antibacterial activity against Staphylococcus epidermidis HK6966/08 clinical isolate after 48 hrs by microdilution assay; type: functional; details: HK6966/08, 48 h
Enterococcus sp. [22] = assay: Antibacterial activity against Enterococcus sp. HK14365/08 clinical isolate after 48 hrs by microdilution assay; type: functional; details: HK14365/08, 48 h
Escherichia coli [23] = assay: Antibacterial activity against Escherichia coli ATCC 8739 after 48 hrs by microdilution assay; type: functional; details: ATCC 8739, 48 h; how it was run: as §3
Klebsiella pneumoniae [24] = assay: Antibacterial activity against Klebsiella pneumoniae HK11750/08 clinical isolate after 48 hrs by microdilution assay; type: functional; details: HK11750/08, 48 h
Klebsiella pneumoniae [25] = assay: Antibacterial activity against Klebsiella pneumoniae HK14368/08 clinical isolate after 48 hrs by microdilution assay; type: functional; details: HK14368/08, 48 h
Pseudomonas aeruginosa [26] = assay: Antibacterial activity against Pseudomonas aeruginosa ATCC 9027 after 48 hrs by microdilution assay; type: functional; details: ATCC 9027, 48 h; how it was run: as §3
Candida albicans [27] = assay: Antifungal activity against Candida albicans ATCC 44859 up to 1 mM after 24 to 48 hrs by microdilution assay; type: functional, organism-based
How it was run: (§4)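 Fungal microdilution following modified CLSI M27-A3/M38-A2, in RPMI 1640 with L-glutamine and 0.165 M MOPS at pH 7.0, with DMSO no more than 2% final. Compounds were 2-fold serially diluted from 2000 to 0.488 µmol/l. The inoculum was 5×10^3 cfu/ml. Incubation was at 35 °C, read visually at 24/48 h (T. mentagrophytes at 72/120 h). MIC was IC80 for yeasts and IC50 for filamentous fungi, determined twice in duplicate.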

Candida albicans [28] = assay: Antifungal activity against Candida albicans ATCC 90028 up to 1 mM after 24 to 48 hrs by microdilution assay; type: functional, organism-based; how it was run: as §4
Candida parapsilosis = assay: Antifungal activity against Candida parapsilosis ATCC 22019 up to 1 mM after 24 to 48 hrs by microdilution assay; type: functional, organism-based; how it was run: as §4
Pichia kudriavzevii [29] = assay: Antifungal activity against Candida krusei ATCC 6258 up to 1 mM after 24 to 48 hrs by microdilution assay; type: functional, organism-based; how it was run: as §4
Pichia kudriavzevii [30] = assay: Antifungal activity against Candida krusei E28 clinical isolate up to 1 mM after 24 to 48 hrs by microdilution assay; type: functional, organism-based; how it was run: as §4
Candida tropicalis = assay: Antifungal activity against Candida tropicalis 156 clinical isolate up to 1 mM after 24 to 48 hrs by microdilution assay; type: functional, organism-based; how it was run: as §4
Nakaseomyces glabratus = assay: Antifungal activity against Candida glabrata 20/I clinical isolate up to 1 mM after 24 to 48 hrs by microdilution assay; type: functional, organism-based; how it was run: as §4
Clavispora lusitaniae = assay: Antifungal activity against Candida lusitaniae 2446/I clinical isolate up to 1 mM after 24 to 48 hrs by microdilution assay; type: functional, organism-based; how it was run: as §4
Trichosporon asahii = assay: Antifungal activity against Trichosporon asahii 1188 clinical isolate up to 1 mM after 24 to 48 hrs by microdilution assay; type: functional, organism-based; how it was run: as §4
Aspergillus fumigatus = assay: Antifungal activity against Aspergillus fumigatus 231 up to 1 mM after 24 to 48 hrs by microdilution assay; type: functional, organism-based; how it was run: as §4
Lichtheimia corymbifera = assay: Antifungal activity against Absidia corymbifera 272 up to 1 mM after 24 to 48 hrs by microdilution assay; type: functional, organism-based; how it was run: as §4
[31] = test system: Trichophyton mentagrophytes; assay: Antifungal activity against Trichophyton mentagrophytes 445 up to 1 mM after 72 to 120 hrs by microdilution assay; type: functional, organism-based; how it was run: as §4

SMILES	IC50 (TERT-RPE1 [1]) [µM]	IC50 (BJ) [µM]	IC50 (K562 [2]) [µM]	IC50 (HL-60 [3]) [µM]	IC50 (PC-3 [4]) [µM]	IC50 (MCF7) [µM]	IC50 (HepG2 [5]) [µM]	IC50 (TERT-RPE1 [6]) [µM]	IC50 (K562 [7]) [µM]	IC50 (HL-60 [8]) [µM]	IC50 (PC-3 [9]) [µM]	IC50 (HepG2 [10]) [µM]	MIC95 (Staphylococcus aureus [11]) [µM]	MIC95 (Staphylococcus aureus [12]) [µM]	MIC95 [13] [µM]	MIC95 (Enterococcus sp. [14]) [µM]	MIC95 (Escherichia coli [15]) [µM]	MIC95 (Klebsiella pneumoniae [16]) [µM]	MIC95 (Klebsiella pneumoniae [17]) [µM]	MIC95 (Pseudomonas aeruginosa [18]) [µM]	other results
O=C1OCC(c2ccccc2)=C1c1ccc(Br)cc1	> 40	> 40	> 40	> 40	> 40	> 40	> 40	> 40	> 40	> 40	> 40	> 40	3.9 (≈ 1.23 µg/mL)	31.2 (≈ 9.85 µg/mL)	31.2 (≈ 9.85 µg/mL)	> 1000	> 1000	> 1000	> 1000	> 1000	MIC95 (Staphylococcus aureus [19]): 15.6 µM (≈ 4.92 µg/mL); MIC95 (Staphylococcus aureus [20]): 62.5 µM (≈ 19.7 µg/mL); MIC95 [21]: 62.5 µM (≈ 19.7 µg/mL); MIC95 (Enterococcus sp. [22]): > 1000 µM; MIC95 (Escherichia coli [23]): > 1000 µM; MIC95 (Klebsiella pneumoniae [24]): > 1000 µM; MIC95 (Klebsiella pneumoniae [25]): > 1000 µM; MIC95 (Pseudomonas aeruginosa [26]): > 1000 µM; Activity (Candida albicans [27]): inactive; Activity (Candida albicans [28]): inactive; Activity (Candida parapsilosis): inactive; Activity (Pichia kudriavzevii [29]): inactive; Activity (Pichia kudriavzevii [30]): inactive; Activity (Candida tropicalis): inactive; Activity (Nakaseomyces glabratus): inactive; Activity (Clavispora lusitaniae): inactive; Activity (Trichosporon asahii): inactive; Activity (Aspergillus fumigatus): inactive; Activity (Lichtheimia corymbifera): inactive; Activity [31]: inactive
Cc1ccc(C2=C(c3ccc(Br)cc3)C(=O)OC2CO)cc1 (stereo not given)	> 40	> 40	31.4	21.3	> 40	> 40	> 40	> 40	46.7	> 40	> 40	> 40	15.6 (≈ 5.61 µg/mL)	62.5 (≈ 22.5 µg/mL)	62.5 (≈ 22.5 µg/mL)	500 (≈ 180 µg/mL)	> 500	> 500	> 500	> 500	MIC95 (Staphylococcus aureus [19]): 15.6 µM (≈ 5.61 µg/mL); MIC95 (Staphylococcus aureus [20]): 62.5 µM (≈ 22.5 µg/mL); MIC95 [21]: 62.5 µM (≈ 22.5 µg/mL); MIC95 (Enterococcus sp. [22]): > 500 µM; MIC95 (Escherichia coli [23]): > 500 µM; MIC95 (Klebsiella pneumoniae [24]): > 500 µM; MIC95 (Klebsiella pneumoniae [25]): > 500 µM; MIC95 (Pseudomonas aeruginosa [26]): > 500 µM; Activity (Candida albicans [27]): inactive; Activity (Candida albicans [28]): inactive; Activity (Candida parapsilosis): inactive; Activity (Pichia kudriavzevii [29]): inactive; Activity (Pichia kudriavzevii [30]): inactive; Activity (Candida tropicalis): inactive; Activity (Nakaseomyces glabratus): inactive; Activity (Clavispora lusitaniae): inactive; Activity (Trichosporon asahii): inactive; Activity (Aspergillus fumigatus): inactive; Activity (Lichtheimia corymbifera): inactive; Activity [31]: inactive
